Published values gathered from unrelated publications.
Each line is one published result; the experiments were not run side by side.
HRH1: Histamine H1 receptor (HRH1, Homo sapiens, UniProt P35367)
CHRM4: Muscarinic acetylcholine receptor M4 (CHRM4, Homo sapiens, UniProt P08173)

For `Nc1cccc2cc3ccccc3cc12`, the Kd was 9 µM (Ferritin light chain (FTL, Equus caballus, UniProt P02791); binding, fluorescence).
With `CC(C)C[C@H](NC(=O)[C@H](CCCCN)NC(=O)[C@@H]1CCCN1C(=O)[C@@H](N)CCCNC(=N)N)C(=O)N[C@@H](CCCCN)C(=O)O` the Ki was greater than 10 µM (HRH1; cell-free assay, radioligand).
`CNc1nc2cc(OCCCCN3CCN(c4cccc(Cl)c4Cl)CC3)ccc2s1` has a Ki of 0.056 µM (HRH1; ligand displacement, radioligand).
The Ki of `Cc1cc(N2CCNCC2)nc2ccccc12` is reported as greater than 63.1 µM (CHRM4; ligand displacement, radioligand; cell membranes).
`CC[C@H](C)[C@H](NC(=O)[C@H](CS)NC(=O)[C@H](CCC(N)=O)NC(=O)[C@H](CC(C)C)NC(=O)[C@H](CCCCN)NC(=O)[C@H](CCCNC(=N)N)NC(=O)[C@H](C)NC(=O)[C@@H](NC(=O)[C@H](CCC(N)=O)NC(=O)[C@@H](NC(=O)[C@H](CCC(=O)O)NC(=O)[C@H](C)NC(=O)[C@H](CCC(N)=O)NC(=O)[C@H](Cc1c[nH]cn1)NC(=S)Nc1ccc2c(c1)C(=O)OC21c2ccc(O)cc2Oc2cc(O)ccc21)C(C)C)[C@@H](C)CC)C(=O)N[C@@H](C)C(=O)N[C@@H](CC(=O)O)C(=O)N[C@@H](CCC(N)=O)C(=O)N[C@@H](Cc1ccccc1)C(=O)N[C@@H](Cc1c[nH]cn1)C(=O)N[C@@H](CCCNC(=N)N)C(=O)N[C@@H](CC(C)C)C(=O)N[C@@H](Cc1c[nH]cn1)C(=O)N[C@H](C(=O)N[C@@H](CCC(N)=O)C(=O)N[C@@H](CCC(N)=O)C(=O)O)C(C)C` gave a Kd of 49 µM (Induced myeloid leukemia cell differentiation protein Mcl-1 (MCL1, Homo sapiens, UniProt Q07820, R263A); cell-free assay, FP).
`O=C(Nc1cccc(-c2ccn3c(CC4CC4)nnc3c2C(F)(F)F)c1)c1ccc(S(=O)(=O)F)cc1` has an EC50 of greater than 50.1 µM (Metabotropic glutamate receptor 1 (GRM1, Homo sapiens, UniProt Q13255); calcium signal, agonist).
`CSCC[C@H](NC(=O)[C@@H](NC(=O)[C@@H](N)Cc1ccc(O)cc1)C(C)C)C(=O)NCC(=O)N[C@@H](Cc1c[nH]cn1)C(=O)O` has an EC50 of 26.8 µM (Melanocortin receptor 5 (Mus musculus, UniProt P41149); reporter gene, agonist).
With `OC(c1ccc(F)cc1)C(F)(F)CCN1CCC(O)(c2ccc(Cl)cc2)CC1` (racemic) the Ki was 0.408 µM (HRH1; cell-free assay, radioligand).
With `NC(N)=NCCC[C@H](NC(=O)OCc1ccccc1)C(=O)O` the Ki was 1230 µM (Serine protease 1 (PRSS1, Bos taurus, UniProt P00760); enzyme activity, inhibitor, absorbance; pH 7.2).
`CCCCC/C=C\C/C=C\C/C=C\C/C=C\CCCC(=O)OCCN` has a Kd of 14 µM (Cytochrome P450 2J2 (CYP2J2, Homo sapiens, UniProt P51589); binding, absorbance).
With `N[C@@H](CCP(=O)(O)O)C(=O)O` the EC50 was 0.151 µM (Metabotropic glutamate receptor 4 (GRM4, Homo sapiens, UniProt Q14833); calcium signal, agonist).
`c1cc(N2CCNCC2)c2cc[nH]c2c1` gave a Ki of greater than 63.1 µM (CHRM4; ligand displacement, radioligand; cell membranes).
For `CC[C@H](C)[C@H](NC(=O)[C@H](CCCNC(=N)N)NC(=O)[C@H](CC(C)C)NC(=O)[C@@H](N)Cc1ccccc1)C(=O)N[C@@H](CCCNC(=N)N)C(=O)N1CCC[C@H]1C(=O)N[C@@H](CCCCN)C(=O)O`, the Ki was greater than 10 µM (HRH1; cell-free assay, radioligand).
`CC(C)(COP(=O)(O)OP(=O)(O)OC[C@H]1O[C@@H](n2cnc3c(N)ncnc32)[C@H](O)[C@@H]1OP(=O)(O)O)[C@@H](O)C(=O)NCCC(=O)NCCSC(=O)c1ccccc1N` gave a Kd of roughly 57 µM (pqsD (Pseudomonas aeruginosa, UniProt P20582, C113A); binding, ITC).
`Fc1ccc([C@@H]2CCNC[C@H]2COc2ccc3c(c2)OCO3)cc1` has a Ki of 10 µM (Beta-1 adrenergic receptor (ADRB1, Homo sapiens, UniProt P08588); ligand displacement, radioligand).
